{"source": "ChEMBL document CHEMBL1221269", "about": "“Synthesis of 3,3-diindolyl oxyindoles efficiently catalysed by FeCl3 and their in vitro evaluation for anticancer activity” (Bioorg Med Chem Lett, 2010)", "assay_type_in_all_cases": "functional, cell-based", "key": {"A549": {"tested_on": "A549", "assay": "Cytotoxicity against human A549 cells after 48 hrs by MTT assay", "conditions": "A549, 48 h", "in_short": "(§1)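 Cells seeded at 2.0×10^4 per well in 96-well plates, exposed to a range of test concentrations for 48 h. Medium then replaced with fresh medium containing MTT at 100 µg/mL for 2–3 h. Formazan dissolved in DMSO, OD read at 540 nm with 620 nm reference. Viability taken as treated vs untreated absorbance. IC50 in µM, mean of three separate experiments. Highest concentration tested 100 µM.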"}, "SK-N-SH": {"tested_on": "SK-N-SH", "assay": "Cytotoxicity against human SK-N-SH cells after 48 hrs by MTT assay", "in_short": "as §1"}, "MCF7 [1]": {"tested_on": "MCF7", "assay": "Cytotoxicity against human MCF7 cells after 48 hrs by MTT assay", "conditions": "MCF7, 48 h", "in_short": "as §1"}, "HepG2": {"tested_on": "HepG2", "assay": "Cytotoxicity against human HepG2 cells after 48 hrs by MTT assay", "conditions": "HepG2, 48 h", "in_short": "as §1"}, "DU-145": {"tested_on": "DU-145", "assay": "Cytotoxicity against human DU145 cells after 48 hrs by MTT assay", "conditions": "DU-145, 48 h", "in_short": "as §1"}, "MCF7 [2]": {"tested_on": "MCF7", "assay": "Cytotoxicity against human MCF7 cells at up to 100 uM after 48 hrs by MTT assay", "in_short": "as §1"}}, "note": "Activity calls are given as the source filed them. The calls are words filed in the database; no cut-off is given here.", "data": [{"compound": "COc1cccc2[nH]cc(C3(c4c[nH]c5cccc(OC)c45)C(=O)Nc4ccc(F)cc43)c12", "values": [{"measurement": "IC50", "setting": "A549", "result": 7.8, "unit": "µM"}, {"measurement": "IC50", "setting": "SK-N-SH", "result": 12.1, "unit": "µM"}, {"measurement": "IC50", "setting": "MCF7 [1]", "result": 7.5, "unit": "µM"}, {"measurement": "IC50", "setting": "HepG2", "result": 18, "unit": "µM"}, {"measurement": "IC50", "setting": "DU-145", "result": 9.4, "unit": "µM"}]}, {"compound": "O=C1Nc2ccc(F)cc2C1(c1c[nH]c2ccc(Cl)cc12)c1c[nH]c2ccc(Cl)cc12", "values": [{"measurement": "IC50", "setting": "A549", "result": 12.1, "unit": "µM"}, {"measurement": "IC50", "setting": "SK-N-SH", "result": 8.5, "unit": "µM"}, {"measurement": "IC50", "setting": "MCF7 [1]", "result": 24.8, "unit": "µM"}, {"measurement": "IC50", "setting": "HepG2", "result": 16.6, "unit": "µM"}, {"measurement": "IC50", "setting": "DU-145", "result": 19.6, "unit": "µM"}]}, {"compound": "Cn1cc(C2(c3cn(C)c4ccccc34)C(=O)Nc3ccccc32)c2ccccc21", "values": [{"measurement": "IC50", "setting": "A549", "result": 10.1, "unit": "µM"}, {"measurement": "IC50", "setting": "SK-N-SH", "result": 5.1, "unit": "µM"}, {"measurement": "IC50", "setting": "HepG2", "result": 12, "unit": "µM"}, {"measurement": "IC50", "setting": "DU-145", "result": 5.6, "unit": "µM"}, {"measurement": "Activity", "setting": "MCF7 [2]", "result": "inactive"}]}, {"compound": "O=C1Nc2ccccc2C1(c1c[nH]c2ccccc12)c1c[nH]c2ccccc12", "values": [{"measurement": "IC50", "setting": "A549", "result": 8.6, "unit": "µM"}, {"measurement": "IC50", "setting": "SK-N-SH", "result": 11.3, "unit": "µM"}, {"measurement": "IC50", "setting": "MCF7 [1]", "result": 49.8, "unit": "µM"}, {"measurement": "IC50", "setting": "HepG2", "result": 20.4, "unit": "µM"}, {"measurement": "IC50", "setting": "DU-145", "result": 8.7, "unit": "µM"}]}, {"compound": "Cn1cc(C2(c3cn(C)c4ccccc34)C(=O)Nc3ccc(F)cc32)c2ccccc21", "values": [{"measurement": "IC50", "setting": "A549", "result": 17.5, "unit": "µM"}, {"measurement": "IC50", "setting": "SK-N-SH", "result": 6.5, "unit": "µM"}, {"measurement": "IC50", "setting": "MCF7 [1]", "result": 9.2, "unit": "µM"}, {"measurement": "IC50", "setting": "HepG2", "result": 13, "unit": "µM"}, {"measurement": "IC50", "setting": "DU-145", "result": 11, "unit": "µM"}]}, {"compound": "COc1cccc2[nH]cc(C3(c4c[nH]c5cccc(OC)c45)C(=O)Nc4ccccc43)c12", "values": [{"measurement": "IC50", "setting": "A549", "result": 15.3, "unit": "µM"}, {"measurement": "IC50", "setting": "SK-N-SH", "result": 4.7, "unit": "µM"}, {"measurement": "IC50", "setting": "MCF7 [1]", "result": 14.1, "unit": "µM"}, {"measurement": "IC50", "setting": "HepG2", "result": 9, "unit": "µM"}, {"measurement": "IC50", "setting": "DU-145", "result": 5, "unit": "µM"}]}, {"compound": "O=C1Nc2ccccc2C1(c1c[nH]c2ccc(Br)cc12)c1c[nH]c2ccc(Br)cc12", "values": [{"measurement": "IC50", "setting": "A549", "result": 8, "unit": "µM"}, {"measurement": "IC50", "setting": "SK-N-SH", "result": 13.2, "unit": "µM"}, {"measurement": "IC50", "setting": "MCF7 [1]", "result": 46.8, "unit": "µM"}, {"measurement": "IC50", "setting": "HepG2", "result": 15.8, "unit": "µM"}, {"measurement": "IC50", "setting": "DU-145", "result": 3.6, "unit": "µM"}]}, {"compound": "O=C1Nc2ccc(F)cc2C1(c1c[nH]c2ccccc12)c1c[nH]c2ccccc12", "values": [{"measurement": "IC50", "setting": "A549", "result": 12.7, "unit": "µM"}, {"measurement": "IC50", "setting": "SK-N-SH", "result": 67.3, "unit": "µM"}, {"measurement": "IC50", "setting": "MCF7 [1]", "result": 23.6, "unit": "µM"}, {"measurement": "IC50", "setting": "HepG2", "result": 6.6, "unit": "µM"}, {"measurement": "IC50", "setting": "DU-145", "result": 12.8, "unit": "µM"}]}, {"compound": "COc1ccc2[nH]cc(C3(c4c[nH]c5ccc(OC)cc45)C(=O)Nc4ccc(F)cc43)c2c1", "values": [{"measurement": "IC50", "setting": "A549", "result": 10.6, "unit": "µM"}, {"measurement": "IC50", "setting": "SK-N-SH", "result": 7, "unit": "µM"}, {"measurement": "IC50", "setting": "HepG2", "result": 36.6, "unit": "µM"}, {"measurement": "IC50", "setting": "DU-145", "result": 3.6, "unit": "µM"}, {"measurement": "Activity", "setting": "MCF7 [2]", "result": "inactive"}]}, {"compound": "O=C1Nc2ccc(F)cc2C1(c1c[nH]c2ccc([N+](=O)[O-])cc12)c1c[nH]c2ccc([N+](=O)[O-])cc12", "values": [{"measurement": "IC50", "setting": "A549", "result": 7.7, "unit": "µM"}, {"measurement": "IC50", "setting": "SK-N-SH", "result": 6.8, "unit": "µM"}, {"measurement": "IC50", "setting": "HepG2", "result": 23.8, "unit": "µM"}, {"measurement": "IC50", "setting": "DU-145", "result": 7.5, "unit": "µM"}, {"measurement": "Activity", "setting": "MCF7 [2]", "result": "inactive"}]}, {"compound": "O=C1Nc2ccccc2C1(c1c[nH]c2ccc(Cl)cc12)c1c[nH]c2ccc(Cl)cc12", "values": [{"measurement": "IC50", "setting": "A549", "result": 8.3, "unit": "µM"}, {"measurement": "IC50", "setting": "SK-N-SH", "result": 9.4, "unit": "µM"}, {"measurement": "IC50", "setting": "HepG2", "result": 14.6, "unit": "µM"}, {"measurement": "IC50", "setting": "DU-145", "result": 8.1, "unit": "µM"}, {"measurement": "Activity", "setting": "MCF7 [2]", "result": "inactive"}]}, {"compound": "COc1ccc2[nH]cc(C3(c4c[nH]c5ccc(OC)cc45)C(=O)Nc4ccccc43)c2c1", "values": [{"measurement": "IC50", "setting": "A549", "result": 11.2, "unit": "µM"}, {"measurement": "IC50", "setting": "SK-N-SH", "result": 3.9, "unit": "µM"}, {"measurement": "IC50", "setting": "MCF7 [1]", "result": 33.6, "unit": "µM"}, {"measurement": "IC50", "setting": "HepG2", "result": 30.2, "unit": "µM"}, {"measurement": "IC50", "setting": "DU-145", "result": 2.2, "unit": "µM"}]}, {"compound": "O=C1Nc2ccccc2C1(c1c[nH]c2ccc([N+](=O)[O-])cc12)c1c[nH]c2ccc([N+](=O)[O-])cc12", "values": [{"measurement": "IC50", "setting": "A549", "result": 10.3, "unit": "µM"}, {"measurement": "IC50", "setting": "SK-N-SH", "result": 11.8, "unit": "µM"}, {"measurement": "IC50", "setting": "HepG2", "result": 23.4, "unit": "µM"}, {"measurement": "IC50", "setting": "DU-145", "result": 8, "unit": "µM"}, {"measurement": "Activity", "setting": "MCF7 [2]", "result": "inactive"}]}, {"compound": "COc1ccc2c(C3(c4c[nH]c5cc(OC)ccc45)C(=O)Nc4ccccc43)c[nH]c2c1", "values": [{"measurement": "IC50", "setting": "A549", "result": 7.8, "unit": "µM"}, {"measurement": "IC50", "setting": "SK-N-SH", "result": 13.6, "unit": "µM"}, {"measurement": "IC50", "setting": "MCF7 [1]", "result": 45.4, "unit": "µM"}, {"measurement": "IC50", "setting": "HepG2", "result": 12, "unit": "µM"}, {"measurement": "IC50", "setting": "DU-145", "result": 1.2, "unit": "µM"}]}, {"compound": "O=C1Nc2ccc(F)cc2C1(c1c[nH]c2ccc(Br)cc12)c1c[nH]c2ccc(Br)cc12", "values": [{"measurement": "IC50", "setting": "A549", "result": 10.3, "unit": "µM"}, {"measurement": "IC50", "setting": "SK-N-SH", "result": 2.8, "unit": "µM"}, {"measurement": "IC50", "setting": "MCF7 [1]", "result": 12.8, "unit": "µM"}, {"measurement": "IC50", "setting": "HepG2", "result": 12.8, "unit": "µM"}, {"measurement": "IC50", "setting": "DU-145", "result": 16.3, "unit": "µM"}]}, {"compound": "COc1ccc2c(C3(c4c[nH]c5cc(OC)ccc45)C(=O)Nc4ccc(F)cc43)c[nH]c2c1", "values": [{"measurement": "IC50", "setting": "A549", "result": 14.4, "unit": "µM"}, {"measurement": "IC50", "setting": "SK-N-SH", "result": 4.1, "unit": "µM"}, {"measurement": "IC50", "setting": "MCF7 [1]", "result": 12, "unit": "µM"}, {"measurement": "IC50", "setting": "HepG2", "result": 16, "unit": "µM"}, {"measurement": "IC50", "setting": "DU-145", "result": 13.1, "unit": "µM"}]}]}
